Bioassay records (PubChem BioAssay)
This is a sample that favours compounds with a hit; in the whole collection about 5.7% have one here.
Mdm2 MdmX PPI = inhibitors of human Mdm2/MdmX interaction | O15151+Q00987 | SaOS-2 split-luciferase Mdm2/MdmX complementation, luminescence | inhibition, % at 8 µM | 3% of 330,000 active | AID 485346;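 active = inhibition of at least 50% at 8 µM in the primary screen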
T cruzi inh = T. cruzi replication inhibition; T. cruzi beta-gal in NIH3T3, luminescence, 90 h; inhibition, % (no concentration beside the values); 1.4% of 300,000 active;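 active = mean inhibition across valid replicates above about 55%, limit read from the data; inconclusive = mean below that limit but half or more replicates reach it; inactive = mean below it, under half of replicates reach it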;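 also: signal also drops with host cell toxicity which is not excluded here; 0% = plate median of DMSO wells and 100% = zero luminescence signal; higher percent means less beta-gal luminescence so fewer parasites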
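compound dosing = single 50 nL compound addition per well in DMSO | material = NIH/3T3 host cells with β-galactosidase reporter T. cruzi | input = 5,000 host fibroblasts per well | timing = ≥90 h infection period, 3 h prior cell attachment | read-out basis = percent inhibition of parasite-derived β-gal signal | detection = GalScreen β-gal luminescence, detergent lysis, 60 min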
Beta apoptosis = blocks beta cell apoptosis; INS-1E cytokine-induced death, ATP luminescence, 48 h; percent of positive-control rescue, neutral wells zero; protection from apoptosis, % (test concentration not listed); 0.8% of 300,000 active;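 active = Every replicate reaches about 75%, or at least half do and their mean reaches it too, limit read from the data; inconclusive = At least half of replicates reach the limit but their mean does not; inactive = Under half of replicates reach the limit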;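 also: 0% = cytokine-treated negative control wells and 100% = positive control rescue; higher means more ATP so stronger rescue from cytokine killing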
SKKanGAS inh = inhibitors of SKKanGAS S. pyogenes growth in kanamycin (SK-promoter or general growth effect); BacTiter-Glo, 6 h; inhibition, % at 7.5 µM; 1.3% of 300,000 active; AID 1662;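 active = mean replicate score, as percent of positive control median, at least 50; inconclusive = mean below 50 but one replicate at or above 50; inactive = mean and every replicate below 50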;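 also: strain carries kanamycin resistance gene driven by streptokinase promoter and grows in 40 µg/ml kanamycin; loss of luminescence reflects streptokinase promoter inhibition or plain growth inhibition; 0% = median of DMSO wells and 100% = positive control at its reference dose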
CSC inhib = blocks cancer stem cells; cancer stem cell-like cells viability, luminescence; AID 2717; 1.1% of 300,000 active; inhibition, % at 7.5 µM; in the data active = inhibition above about 75%; inconclusive = no clear call, values can overlap the other calls; tested in HMLE shEcad cells
Calb FLC = affects C. albicans growth with fluconazole | 0.57% of 300,000 active | AID 1979 | C. albicans CaCi-2 (fluconazole-resistant clinical isolate) + fluconazole, Alamar Blue growth, 48 h | growth inhibition, % (concentration not given with the values);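 active = growth inhibition above about 58% in most replicates, limit read from the data, passing the limit was not always enough; inconclusive = exactly half the replicates above a set limit; inactive = most replicates below a set limit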;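 also: all wells also contain fluconazole at 8 µg/ml as a sub-toxic cotreatment; 0% = median of DMSO wells and 100% = median of geldanamycin control wells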
Mdm2-MdmX conf = human Mdm2/MdmX binding inhibition, confirmed; shares compounds with Mdm2 MdmX PPI; luminescent assay; inhibition, % at 8 µM; 55% of 10,000 active; AID 489028; in the data active = inhibition above about 40%
FLuc counter = counter-screen for Mdm2/MdmX inhibitors: full-length luciferase | SaOS-2 full-length luciferase counterscreen, luminescence | inhibition, % at 8 µM | 77% of 6,200 active | shares compounds with Mdm2 MdmX PPI;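 active = mean inhibition at 8 µM reaching about 37%, which flags the compound as non-specific, limit read from the data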;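 also: p53-null SaOS-2 cells with luciferase driven by a doxycycline-inducible promoter; compound on cells about two nights before reading with doxycycline added after day one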
* hit, by the source's call; ? = inconclusive; nt = no result given.

SMILES	Mdm2 MdmX PPI	T cruzi inh	Beta apoptosis	SKKanGAS inh	CSC inhib	Calb FLC	Mdm2-MdmX conf	FLuc counter
CCC(=O)Nc1ccc(NC(=S)NC(=O)/C=C/c2ccco2)cc1	24	-2	-13	2	-6	9	nt	nt
COc1ccc(-n2nc(C(=O)NCC(=O)Nc3ccccn3)c3ccccc3c2=O)cc1Cl	88*	-4	nt	-4	nt	5	17	nt
O=C(NNC(=O)C1CCN(S(=O)(=O)c2ccc(Cl)cc2)CC1)c1ccccc1O	56*	-1	0	8	37	nt	59*	46*
CCN(CC(=O)Nc1ccc2c(c1)OCCO2)C(=O)/C=C/c1ccc([N+](=O)[O-])cc1	7	nt	2	nt	nt	nt	nt	nt
CN(C)CCNC(=O)c1onc(CSc2ccncc2)c1C(=O)NCCN(C)C	9	-11	-2	-1	12	-8	nt	nt
O=C(/C=C/c1ccco1)NC(=S)Nc1ccc(N2CCCC2)cc1	61*	-11	-2	5	67	2	62*	52*
COc1cc2sc(NC(=O)c3ccco3)nc2cc1Cl	64*	-7	0	-2	21	-6	-56	nt
COc1ccc(-c2cc(C(=O)N3CCN(c4ccccc4)CC3)c3ccccc3n2)cc1	37	-5	5	27	63	8	nt	nt
C=Cn1ccnc1P(=S)(c1ccc2c(c1)c1ccccc1n2CC)c1nccn1C=C	67*	21	15	-1	106*	-7	63*	56*
Cc1ccc(OCCC(=O)OCC(=O)NCCc2ccc(Cl)cc2)cc1	-19	-4	nt	-3	-16	-4	nt	nt
Cc1ccc(S(=O)(=O)Nc2ccc(S(=O)(=O)Nc3nccs3)cc2)cc1C	-8	nt	nt	nt	nt	nt	nt	nt
C=CCNC(=S)NNC(=O)c1cc(O)ccc1O	9	-6	0	-5	-5	-4	nt	nt
O=C(CCN1C(=O)/C(=C/c2ccccc2Cl)SC1=S)N1CCCC1	62*	-26	-155	8	13	11	24	nt
COc1ccc(C(=O)N=C2SC3CS(=O)(=O)CC3N2Cc2ccc(F)cc2)cc1 (configuration not stated)	51*	23	0	5	-18	-2	41*	65*
CCCNC(=O)c1ccccc1SCc1c(C)noc1C	45	-2	-12	0	-12	2	nt	nt
Cc1c(C(=O)NC2CCN(Cc3ccccc3)C2)oc2ccc(Br)cc12 (configuration not stated)	12	33	5	3	35	20	nt	nt
c1nc(NCc2ccc3c(c2)OCO3)c2cc(-c3ccoc3)ccc2n1	81*	nt	-10	nt	-5	nt	75*	51*
c1ccc(OCCOCCN2CCN(C(c3ccccc3)c3ccccc3)CC2)cc1	52*	24	1	13	1	-7	15	nt
COC(=O)c1c(-c2ccc(C)cc2)csc1NC(=O)c1c(-c2ccccc2)noc1C	79*	17	nt	5	32	1	80*	39*
O=C(NCC(c1ccco1)N1CCc2ccccc21)c1cccc([N+](=O)[O-])c1 (configuration not stated)	2	0	4	4	-3	-6	nt	nt
NNc1nc2c(F)cccc2s1	3	-10	5	-8	19	-6	nt	nt
CCCn1c2ccccc2c2cnn(CC(=O)NC3CCCC(C)C3C)c(=O)c21 (configuration not stated)	89*	1	-6	1	-14	1	-2	nt
CCC(C)(C)NC(=O)c1cc(C(=O)OC)cc([N+](=O)[O-])c1	-7	5	-5	2	-6	-1	nt	nt
N/C(=N\OC(=O)c1ccc2ccccc2c1)c1ccc(Br)cc1	62*	-1	1	-18	2	-4	47*	96*
COc1cc(Nc2ccc(C)cc2)c([N+](=O)[O-])nc1[N+](=O)[O-]	53*	60*	50	3	?	28	42*	87*
O=C(C[C@H]1C[C@H](C(=O)N2CCCCC2)[C@@]2(CCc3ccccc3)c3[nH]c4ccc(Cl)cc4c3CCN2C1=O)NCCC1=CCCCC1	77*	nt	nt	nt	nt	nt	25	nt
COc1ccccc1C(=O)Nc1ccnn1C1CCN(C/C=C/c2ccc(F)cc2)CC1	24	25	6	4	2	7	nt	nt
O=C(NCc1cccnc1)/C(=C/c1ccc(-c2cccc(Cl)c2)o1)S(=O)(=O)c1ccccc1	99*	48	112*	-2	100*	12	100*	51*
Cc1nn(-c2ccccc2)c(N)c1N=Nc1ccccc1	nt	2	nt	12	34	-1	nt	nt
Cc1nn(Cc2c(Cl)cccc2Cl)c(C)c1NC(=O)c1cnn2c(C(F)F)cc(-c3ccccc3)nc12	35	19	-6	33	-5	4	nt	nt
